Experiment [1] addresses T1, Alpha-1D adrenergic receptor (Homo sapiens) (UniProt P25100).
T1 sequence (whole entry): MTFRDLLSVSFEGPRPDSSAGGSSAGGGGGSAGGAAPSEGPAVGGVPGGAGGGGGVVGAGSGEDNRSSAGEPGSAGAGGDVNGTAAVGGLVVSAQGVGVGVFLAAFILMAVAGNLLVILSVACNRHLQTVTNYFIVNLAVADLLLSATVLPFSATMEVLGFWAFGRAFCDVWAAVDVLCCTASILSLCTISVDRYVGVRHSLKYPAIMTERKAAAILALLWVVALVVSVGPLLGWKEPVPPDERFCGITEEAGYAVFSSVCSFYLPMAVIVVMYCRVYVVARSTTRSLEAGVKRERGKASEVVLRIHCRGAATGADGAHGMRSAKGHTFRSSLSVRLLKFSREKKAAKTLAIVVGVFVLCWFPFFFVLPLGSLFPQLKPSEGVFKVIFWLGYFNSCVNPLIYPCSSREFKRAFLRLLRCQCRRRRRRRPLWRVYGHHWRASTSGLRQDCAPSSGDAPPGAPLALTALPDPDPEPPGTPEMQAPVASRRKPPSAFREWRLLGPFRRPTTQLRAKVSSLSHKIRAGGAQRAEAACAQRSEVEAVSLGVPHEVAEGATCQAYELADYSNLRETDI
Briefly: The binding affinity was evaluated on cloned human Alpha-1D adrenergic receptor expressed in chinese hamster ovary(CHO) cells by using [3H]-prazosin as radioligand. The format is cell-based. The essentials: (§1)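 Membranes (30 μg protein) from CHO cells stably expressing each human α1 subtype, in 50 mM Tris-HCl pH 7.4. Incubated with 0.1–0.4 nM [3H]prazosin for 30 min at 25 °C, competitor 1 pM–10 μM. Nonspecific binding with 10 μM phentolamine. Ki by Cheng-Prusoff. 2–3 experiments in triplicate.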

Experiment [2] deals with T2, Alpha-1D adrenergic receptor (Rattus norvegicus) (UniProt P23944).
T2 sequence (whole entry): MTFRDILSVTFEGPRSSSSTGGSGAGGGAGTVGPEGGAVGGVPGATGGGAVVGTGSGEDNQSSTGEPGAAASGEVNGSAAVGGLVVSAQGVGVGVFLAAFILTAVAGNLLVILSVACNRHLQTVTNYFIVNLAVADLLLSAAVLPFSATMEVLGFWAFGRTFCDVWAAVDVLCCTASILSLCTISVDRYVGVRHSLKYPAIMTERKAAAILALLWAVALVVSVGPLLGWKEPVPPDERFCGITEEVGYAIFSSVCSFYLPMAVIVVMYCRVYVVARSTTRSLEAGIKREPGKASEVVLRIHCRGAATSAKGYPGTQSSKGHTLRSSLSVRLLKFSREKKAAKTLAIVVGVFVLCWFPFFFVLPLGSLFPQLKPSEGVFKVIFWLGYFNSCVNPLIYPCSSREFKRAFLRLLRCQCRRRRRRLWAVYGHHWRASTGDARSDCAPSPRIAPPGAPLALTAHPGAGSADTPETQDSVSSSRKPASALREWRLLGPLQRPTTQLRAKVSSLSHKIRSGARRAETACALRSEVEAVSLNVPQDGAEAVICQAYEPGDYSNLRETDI
Briefly: Antagonist affinity was expressed as apparent pKb at Alpha-1D adrenergic receptor on isolated rat thoracic aorta (Alpha-1D). The format is functional, tissue-based. The essentials:
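Helicoidal strips of rat thoracic aorta at 1 g tension, with 0.1 μM cocaine and 1 μM propranolol. After ≥1 h equilibration, cumulative (–)-noradrenaline curves at 30-min intervals; the third served as control. Antagonist equilibrated 30 min before the fourth curve. Apparent pKb from log(DR−1) − log[B], 2–3 antagonist concentrations, each tested four times.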

The target of experiment [3] is T3, 5-hydroxytryptamine receptor 1A (Homo sapiens) (UniProt P08908).
T3 sequence (whole entry): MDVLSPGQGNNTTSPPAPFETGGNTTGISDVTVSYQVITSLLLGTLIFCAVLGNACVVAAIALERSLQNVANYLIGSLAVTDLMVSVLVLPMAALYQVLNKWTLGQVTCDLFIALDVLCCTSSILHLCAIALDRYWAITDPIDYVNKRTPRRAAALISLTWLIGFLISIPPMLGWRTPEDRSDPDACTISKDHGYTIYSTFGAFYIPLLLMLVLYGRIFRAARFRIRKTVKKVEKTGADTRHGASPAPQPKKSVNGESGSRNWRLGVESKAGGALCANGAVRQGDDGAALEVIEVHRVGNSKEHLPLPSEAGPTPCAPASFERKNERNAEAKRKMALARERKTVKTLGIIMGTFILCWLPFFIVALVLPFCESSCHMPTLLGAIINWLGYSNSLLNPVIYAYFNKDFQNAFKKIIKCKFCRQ
Briefly: The binding affinity was evaluated on cloned human 5-hydroxytryptamine 1A receptor expressed in HeLa cells by using DPAT as radioligand. In kind it is cell-based. In short, it runs like this:
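Membranes from HeLa cells stably expressing human 5-HT1A, in 50 mM Tris-HCl pH 7.4, 2.5 mM MgCl2, 10 μM pargyline. Nonspecific binding with 10 μM 5-HT. Filtration. Ki by Cheng-Prusoff. 2–3 experiments in triplicate.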

In experiment [4] the target is 5-hydroxytryptamine receptor 2A (Rattus norvegicus) (UniProt P14842). Briefly: The binding affinity was evaluated on 5-hydroxytryptamine 2A receptor expressed in rat cortex by using [3H]ketanserin as radioligand. The essentials:
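Rat cerebral cortex membranes in Tris-HCl pH 7.4 with 10 μM pargyline and 0.1% ascorbic acid. Incubated 20 min at 37 °C with 0.7–1.3 nM [3H]ketanserin. Nonspecific binding with 2 μM ketanserin. Filtration and scintillation counting. Ki by Cheng-Prusoff. 2–3 experiments in triplicate.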

For experiment [5], the target named is T4, Alpha-1B adrenergic receptor (Homo sapiens) (UniProt P35368).
T4 sequence (whole entry): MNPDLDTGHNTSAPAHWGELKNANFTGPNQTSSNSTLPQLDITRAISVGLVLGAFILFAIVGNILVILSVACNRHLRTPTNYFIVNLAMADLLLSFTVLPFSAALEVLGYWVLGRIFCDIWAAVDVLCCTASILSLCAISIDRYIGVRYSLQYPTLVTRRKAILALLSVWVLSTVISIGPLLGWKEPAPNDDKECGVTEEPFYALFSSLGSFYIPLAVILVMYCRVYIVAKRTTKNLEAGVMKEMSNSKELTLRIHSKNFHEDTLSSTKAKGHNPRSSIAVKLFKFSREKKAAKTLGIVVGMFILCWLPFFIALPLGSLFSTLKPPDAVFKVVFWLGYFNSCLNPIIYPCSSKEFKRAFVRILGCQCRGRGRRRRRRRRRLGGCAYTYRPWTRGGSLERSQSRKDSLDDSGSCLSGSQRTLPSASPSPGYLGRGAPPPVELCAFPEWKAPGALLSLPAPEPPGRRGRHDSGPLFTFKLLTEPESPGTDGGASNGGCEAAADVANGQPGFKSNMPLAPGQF
Briefly: The binding affinity was evaluated on cloned human Alpha-1B adrenergic receptor expressed in chinese hamster ovary(CHO) cells by using [3H]prazosin as radioligand. The format is cell-based. The essentials: as §1

The source of these data is ChEMBL document CHEMBL1132324, “Structure-activity relationships in 1,4-benzodioxan-related compounds. 6. Role of the dioxane unit on selectivity for alpha(1)-adrenoreceptor subtypes” (J Med Chem, 1999).

Molecules are shown by their SMILES. Where only a bound is given, the exact number is not on record here.

Sequence of 5-hydroxytryptamine receptor 2A (Rattus norvegicus) (P14842 whole entry): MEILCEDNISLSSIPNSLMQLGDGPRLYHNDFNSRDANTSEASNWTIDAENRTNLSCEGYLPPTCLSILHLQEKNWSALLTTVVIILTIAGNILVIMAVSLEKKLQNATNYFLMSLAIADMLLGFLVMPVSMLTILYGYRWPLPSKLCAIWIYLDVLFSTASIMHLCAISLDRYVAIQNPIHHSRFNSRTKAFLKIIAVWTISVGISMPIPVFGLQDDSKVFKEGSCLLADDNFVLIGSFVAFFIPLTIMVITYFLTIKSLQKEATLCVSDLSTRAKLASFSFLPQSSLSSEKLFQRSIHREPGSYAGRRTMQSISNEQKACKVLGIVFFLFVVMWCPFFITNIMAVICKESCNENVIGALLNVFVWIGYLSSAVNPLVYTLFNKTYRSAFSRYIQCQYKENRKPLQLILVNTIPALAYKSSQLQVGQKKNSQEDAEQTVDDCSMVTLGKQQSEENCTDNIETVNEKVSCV

In general, pKi refers to the negative decadic logarithm of the Ki, by convention in mol/L. One may read the pKb as −log10 of the Kb, conventionally taken in molar units. For the compound `COc1cccc(OC)c1OCCNCC1Oc2ccccc2CC1c1ccccc1` (stereo in doubt; 7), the negative-log Ki (pKi) in experiment [1] was 7.28; in experiment [3], 6.84; in experiment [4] it was under 6; in experiment [5] it was 6.58. Besides, in experiment [2], the pKb was found to be 7.46.

For `COc1cccc(OC)c1OCCNCC1C(=O)c2ccccc2OC1c1ccccc1` (stereo unspecified), the results for the negative logarithm of the Ki (pKi) in experiment [3] and in experiment [4] were 6.73 and 6.2, respectively.

For the compound `COc1cccc(OC)c1OCCNCCOc1ccccc1OCc1ccccc1`, the pKi stood at 10.2 in experiment [1], 7.93 in experiment [3] and 9.27 in experiment [5]. Besides, in experiment [2], the pKb was found to be 9.37.
